Measured values from publication PMC2292217 (The Journal of Experimental Medicine, 2008).

Columns and labels:
peritoneal MΦs (PMΦs) [1] = test: MΦ activation assay: LPS/IFN-γ–induced inflammatory cytokine expression; format: cell-based, mouse (C57BL/6); details: for Antiinflammatory activity in the MΦ activation assay (in words): PMΦs, peptides 0.1 pM–100 nM, LPS/IFN-γ 15 h
mice = details: cited from earlier work
C57Bl6/J mice = test: Zymosan-induced peritonitis; format: in vivo, mouse; details: for Protection in vivo as judged by neutrophil and monocyte levels (in words): same dose and time as C15 (0.32 ng/kg i.p. 1 h before zymosan), 4 h
Procedure, shortened: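 C57BL6/J mice received test peptide i.p. (8 pg/mouse, ∼0.32 ng/kg, in 500 μl) or PBS, either 1 h before or 2 h after 10 μg zymosan A i.p. Peritoneal lavage with PBS-3 mM EDTA was done at 2–48 h. Cells were counted, Fc-blocked, stained for 7/4 and Ly-6G, and typed by FACS: neutrophils 7/4high Ly-6Ghigh, monocytes 7/4high Ly-6Glow. Six to eight mice per treatment.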

ChemR23−/− PMΦs [2] = test: MΦ chemotaxis assay with ChemR23 KO MΦs; format: cell-based, mouse; details: MΦs from ChemR23−/− mice, 4 h migration
ChemR23−/− PMΦs [3] = test: MΦ activation assay in MΦs from ChemR23−/− mice; format: cell-based, mouse; details: 0.1–1 pM, 1 h pretreatment, LPS/IFN-γ 15 h; ELISA
MΦs = test: Cell viability, MTS assay; format: cell-based, mouse; details: MTS assay (Promega)
[4] = system: wild-type Bio-Gel–elicited peritoneal cells; test: Calcium flux in wild-type cells; format: cell-based, mouse; details: Fura-PE3/AM
Procedure, shortened: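 Cells from mice 4 d after Bio-Gel elicitation were suspended at 10^7 cells/ml in HBSS with CaCl2/MgCl, 0.5% BSA and 10 mM Hepes. They were loaded with 2 μM Fura-PE3/AM for 45 min at room temperature, then washed twice. 3 × 10^6 cells were added to prewarmed 37°C buffer in a cuvette. After at least 60 s, fluorescence was recorded at excitation 340/380 nm and emission 510 nm.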

[5] = system: Bio-Gel–elicited peritoneal cells from ChemR23 KO mice; test: Calcium flux in ChemR23 KO cells; format: cell-based, mouse; details: Fura-PE3/AM
peritoneal MΦs (PMΦs) [6] = test: MΦ chemotaxis assay; format: cell-based, mouse; details: 25 ng/ml, positive control, 4 h; mean ± SEM, n = 4 independent experiments
Procedure, shortened: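 Bio-Gel-elicited peritoneal MΦs (4 × 10^5) from wild-type or ChemR23−/− mice were placed on 8-μm-pore membranes in RPMI/25 mM Hepes/0.1% BSA. They migrated 4 h toward test peptide, 25 ng/ml RANTES (positive control) or serum-free medium. For Gαi blockade, cells were pretreated 30 min with 200 ng/ml PTX. Migrated nuclei were formalin-fixed, DAPI-stained and imaged, with ≥3 replicate wells per treatment. Migration index = treatment threshold area ÷ serum-free area; n = 4 experiments.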

[7] = 0.32 ng/kg i.p. 1 h before zymosan, lavage fluid at 4 h
[8] = time course, 8 pg/mouse i.p. 1 h before zymosan, 4 h after zymosan, FACS
[9] = classically activated PMΦs, quantitative RT-PCR normalized to HPRT

## FSRALRTK [C8]
Peritoneal MΦs (PMΦs) [1]
  Antiinflammatory activity in the MΦ activation assay (in words): no detectable antiinflammatory activity

## C[C@@H]1C[C@H]2[C@@H]3CCC4=CC(=O)C=C[C@]4(C)[C@@]3(F)[C@@H](O)C[C@]2(C)[C@@]1(O)C(=O)CO [dexamethasone]
mice; 30 μg/mouse (1.2 mg/kg)
  Suppression of monocyte and neutrophil influx: 50%

## KPECTIKPNGRRRKCLACIK [M20]
Peritoneal MΦs (PMΦs) [1]
  Antiinflammatory activity in the MΦ activation assay (in words): devoid of antiinflammatory activity

## PHGYFLPGQFA [C11]
Peritoneal MΦs (PMΦs) [1]
  Antiinflammatory activity in the MΦ activation assay (in words): devoid of antiinflammatory activity

## CC[C@@H](O)/C=C/C=C\C[C@@H](O)/C=C/C=C/C=C\[C@@H](O)CCCC(=O)O [RvE1, resolvin E1]
mice; 300 ng/mouse i.p. (12 μg/kg)
  Reduction of PMN numbers in peritoneal exudates: up to 25%

## ELSETQRRSLQVALEEFHK [N19]
Peritoneal MΦs (PMΦs) [1]
  Antiinflammatory activity in the MΦ activation assay (in words): devoid of antiinflammatory activity

## RALRTK [C6]
Peritoneal MΦs (PMΦs) [1]
  Antiinflammatory activity in the MΦ activation assay (in words): no detectable antiinflammatory activity

## AGEDPHGYALPGQAA [C15-M]
Peritoneal MΦs (PMΦs) [1]
  Antiinflammatory activity in the MΦ activation assay (in words): devoid of antiinflammatory activity
C57Bl6/J mice
  Protection in vivo as judged by neutrophil and monocyte levels (in words): not protective

## GLFHDQAGPPAGYEF [C15-S]
Peritoneal MΦs (PMΦs) [1]
  Antiinflammatory activity in the MΦ activation assay (in words): devoid of antiinflammatory activity
C57Bl6/J mice
  Protection in vivo as judged by neutrophil and monocyte levels (in words): not protective

## fMLP [reference compound]
ChemR23−/− PMΦs [2]
  Chemotactic effect in ChemR23 KO MΦs (in words): unaffected

## AGEDPHGYFLPGQFA [C15]
ChemR23−/− PMΦs [2]
  Chemotactic effect in ChemR23 KO MΦs (in words): completely ablated
ChemR23−/− PMΦs [3]
  Suppression of proinflammatory mediator production by ChemR23 KO MΦs (in words): unable to suppress
C57Bl6/J mice; 4 pg/mouse (∼0.16 ng/kg) i.p., 4 h after zymosan
  Effect at 4 pg/mouse (in words): significant antiinflammatory effects
C57Bl6/J mice; 8 pg i.p. 2 h after zymosan, 4 h after zymosan
  Decrease in monocyte recruitment, C15 post-zymosan: 42%
C57Bl6/J mice; 8 pg i.p. 2 h after zymosan, lavage 4 h after zymosan, zymosan alone 0.69 × 10^6
  Peritoneal monocyte levels, C15 post-zymosan: 0.42 × 10^6 cells
C57Bl6/J mice; 8 pg i.p. 2 h after zymosan, lavage 4 h after zymosan, zymosan alone 1.9 × 10^6
  Peritoneal neutrophil numbers, C15 post-zymosan: 0.83 × 10^6 cells
C57Bl6/J mice; [7]
  Reduction of peritoneal IL-1β expression: 67%
  Reduction of peritoneal IL-6 expression: 67%
  Reduction of peritoneal JE expression: 59%
  Reduction of peritoneal KC expression: 38%
  Reduction of peritoneal TNF-α expression: 51%
C57Bl6/J mice; 2–4 h after zymosan, 8 pg/mouse i.p. pretreatment, zymosan alone 0.51 × 10^6
  Rate of monocyte influx: 0.18 × 10^6 cells/h
C57Bl6/J mice; time course, 8 pg/mouse i.p. 1 h before zymosan
  Magnitude of peak neutrophilia relative to zymosan-challenged mice: ~50%
C57Bl6/J mice; time course, 8 pg/mouse i.p. 1 h before zymosan, 2 h after zymosan, FACS
  Suppression of neutrophil infiltration, 2 h: 50%
C57Bl6/J mice; [8]
  Suppression of monocyte levels, 4 h: 63%
  Suppression of neutrophil infiltration, 4 h: 66%
C57Bl6/J mice; time course, 8 pg/mouse i.p. 1 h before zymosan, 8 h after zymosan, FACS
  Suppression of monocyte levels, 8 h: 61%
C57Bl6/J mice; time course, 8 pg/mouse i.p. 1 h before zymosan, 24 h after zymosan, FACS
  Suppression of neutrophil infiltration, 24 h: 50%
C57Bl6/J mice; time course, 8 pg/mouse i.p. 1 h before zymosan, 48 h after zymosan, FACS
  Suppression of monocyte levels, 48 h: 64%
C57Bl6/J mice; time course, 8 pg/mouse i.p. 1 h before zymosan, zymosan alone 1.25 × 10^6
  Peak peritoneal neutrophil number: 0.62 × 10^6 cells

B1: Chemerin: recombinant murine chemerin (R&D Systems), chemotactic protein that binds ChemR23 (protein, UniProt Q9DD06 21-156, looked up)
Retinoic acid receptor …: EPELSETQRRSLQVALEEFHKHPPVQLAFQEIGVDRAEEVLFSAGTFVRLEFKLQQTNCPKKDWKKPECTIKPNGRRRKCLACIKMDPKGKILGRIVHCPILKQGPQDPQELQCIKIAQAGEDPHGYFLPGQFAFS
ChemR23−/− PMΦs [2]
  Chemotactic effect in ChemR23 KO MΦs (in words): completely ablated
MΦs
  Effect on cell viability (in words): not found to affect cell viability adversely
[4]
  Calcium flux (in words): induce calcium flux
[5]
  Calcium flux (in words): failed to do so
Peritoneal MΦs (PMΦs) [1]; [9]
  Induction of IL-10 mRNA expression: 10 fold
  Induction of TGF-β mRNA expression: twofold

B2: RANTES: CC chemokine, positive control in chemotaxis (25 ng/ml; 3 nM) (protein, UniProt P13501 24-91, looked up)
C-C motif chemokine 5: SPYSSDTTPCCFAYIARPLPRAHIKEYFYTSGKCSNPAVVFVTRKNRQVCANPEKKWVREYINSLEMS
ChemR23−/− PMΦs [2]
  Chemotactic effect in ChemR23 KO MΦs (in words): unaffected
Peritoneal MΦs (PMΦs) [6]
  Migration index: 6 ± 0.59
